The list is a sample of the results.
Apaf1 activ – activators of human Apaf-1 apoptosome, primary screen, biochemical, DEVD-Rh110 fluorescence, uHTS | activity change, negative = activation, % at 20 µM | AID 489031, 2010 | Apaf-1 apoptosome caspase-3 activation; hits give low values | Apoptotic protease-activating factor 1 (Homo sapiens), O14727 | 0.31% of 330,000 active;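 active = activity change at or below -40% at 20 µM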
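System: Reconstituted apoptosome of Apaf-1, cytochrome c, caspase-9, procaspase-3 | Reagent: dATP, cytochrome c, and (Z-DEVD)2-Rh110 caspase-3 substrate | Times: 30 min compound preincubation and 50 min reaction, both room temperature | Detection: Caspase-3-released Rh110 fluorescence, 540 nm emission, 480 nm excitation | Measure: Caspase-3 activity via Apaf-1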
Rh110 interf act – Rh110 fluorescence interference by putative Apaf-1 activators, confirmation, artefact control for Apaf-1 activator project, biochemical, 20 µM. shares compounds with Apaf1 activ. quenched caspase reaction, Ex480/Em540. fluorescence interference (activity change), % at 20 µM, hits read low. 980 tested, under 10 active. AID 504616, 2011;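 active = mean activity change at or below -40% when tested at 20 µM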
Apaf-1 act conf2 – Apaf-1 activators, single-dose retest, confirmation, biochemical, fluorescence, DEVD-Rh110, 20 µM | shares compounds with Apaf1 activ | reconstituted apoptosome caspase-3 activity; hits give low values | activity change, negative = activation, % at 20 µM | 5% of 980 active | AID 504617, 2011;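 active = mean activity change at or below -40%, meaning activation of 40% or more, at 20 µM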
Fluor interf act – fluorescence interference of Apaf-1 activator hits, dose response, artefact control for Apaf-1 activator project; shares compounds with Apaf1 activ; fluorescence interference counterscreen, Apaf-1 activator assay; EC50, µM; 55 tested, under 10 active; call rule not given here
The depositor's hits bear a star.

Screening C#CCOCCOCCOCCNc1nc(N2CCN(C(=O)[C@H](CCCN=C(N)N)n3cc(C(N)[C@@H](C)CC)nn3)CC2)nc(N2CCN(C(=O)[C@H](CCCCN)n3cc([C@@H](N)[C@H](C)CC)nn3)CC2)n1 (stereo partly specified) returned Apaf1 activ 49.9.
`O=C(CCc1ccccc1)Nc1ccc(NC(=O)c2ccco2)cc1` gave Apaf1 activ -192.7*, Rh110 interf act -10.4 and Apaf-1 act conf2 14.5.
CCCCc1nc(C(N)=O)c2[nH]c(=O)n(-c3ccc(OCC)cc3)c2n1 was read as Apaf1 activ -157.4*, Rh110 interf act 0.3 and Apaf-1 act conf2 9.0.
Screening CC(C)(C)c1ccc(C(=O)NNc2cc(N3CCCCC3)nc(N3CCCCC3)n2)cc1 returned Apaf1 activ 73.4.
Screening CCn1c(=O)c([N+](=O)[O-])c(NC2CCS(=O)(=O)C2)c2ccccc21 (stereo unspecified) returned Apaf1 activ -162.4*, Rh110 interf act 12.0 and Apaf-1 act conf2 11.5.
For CCCNC(=O)c1ccc(SC)cc1OC the results were Apaf1 activ -173.5*, Rh110 interf act 8.8 and Apaf-1 act conf2 4.6.
For CCN1CCN(Cc2ccc(NC(=O)c3cc(NC(=O)c4cncc(-c5cccs5)c4)cc(OC)c3)cc2C(F)(F)F)CC1 the results were Apaf1 activ 67.9.
COC(=O)C1=C(C)N(Cc2ccccc2)C(=NCC(C)C)N[C@H]1c1cccc(F)c1 was read as Apaf1 activ 43.8.
`COc1ccc2c(c1)OC[C@H]1[C@H]2N2C(=O)c3cc(OC)c(OC)cc3NC(=O)[C@@]2(C)[C@H]1c1ccccc1` gave Apaf1 activ -142.5*, Rh110 interf act 5.9 and Apaf-1 act conf2 12.1.
`Cc1c(Cc2ccccc2)sc(/N=C/c2c(O)ccc3ccccc23)c1C(N)=O` gave Apaf1 activ -63.1*, Rh110 interf act 10.9 and Apaf-1 act conf2 22.6.
For C/C(=N\NC(=O)Cc1cc(=O)[nH][nH]1)c1cccc([N+](=O)[O-])c1 the results were Apaf1 activ 51.4.
For Oc1ccc(NCc2cccc(OCc3ccccc3)c2)cc1 the results were Apaf1 activ 91.1.
For CC(=O)c1ccc(NC(=O)c2ccc3nc(-c4ccco4)c(-c4ccco4)nc3c2)cc1 the results were Apaf1 activ 51.9.
Screening CCOC(=O)c1[nH]c2ccc(Br)cc2c1NC(=O)CCN1CCCC(C)C1 (stereo unspecified) returned Apaf1 activ 97.3.
COC(=O)c1c(N)n(CCCN2CCOCC2)c2nc3ccccc3nc12 was read as Apaf1 activ -71.9*, Rh110 interf act 2.0 and Apaf-1 act conf2 13.5.
`COc1ccc(C(=O)/C=C/Nc2cc(C)ccn2)cc1` gave Apaf1 activ -165.0*, Rh110 interf act -2.6 and Apaf-1 act conf2 16.2.
`Cc1cccc(NC(=S)NCc2ccc3c(c2)cc(C)n3C)c1C` gave Apaf1 activ 65.6.
`CCN(CC)c1ccc(/C=N/N=C(N)N)c(O)c1` gave Apaf1 activ -156.5*, Rh110 interf act -2.8 and Apaf-1 act conf2 8.6.
`CCCCN=Cc1c(C)[nH]n(-c2ccccc2)c1=S` gave Apaf1 activ -80.0*, Rh110 interf act 0.8 and Apaf-1 act conf2 11.7.
For O=C1C(NS(=O)(=O)c2ccc(Cl)cc2)=C(N2CCCCC2)C(=O)c2ccccc21 the results were Apaf1 activ 71.8.
CCOC(=O)c1c(CN(C)C)n(C)c2c(O)c(N=NC(N)=O)c3ccc(Br)cc3c12 was read as Apaf1 activ 95.1.
`Nc1c(C(=O)NCc2ccccc2)c2nc3ccccc3nc2n1CCCN1CCOCC1` gave Apaf1 activ 49.4.
Screening c1cc2c3c(cccc3c1)NC1(CCCCCC1)N2 returned Apaf1 activ 49.0.
`C#CCOCCOCCOCCNc1nc(N2CCN(C(=O)[C@H](Cc3cc4ccccc4[nH]3)n3cc([C@@H](N)CC(C)C)nn3)CC2)nc(N2CCN(C(=O)[C@H](Cc3cc4ccccc4[nH]3)n3cc([C@@H](N)CC(C)C)nn3)CC2)n1` gave Apaf1 activ 70.7.
Screening COc1cc(CCc2ccccc2)c(C(=O)O)c(O)c1C/C=C(/C)CCC=C(C)C returned Apaf1 activ 43.3.
For CC(C)=CCc1c(O)c(CC=C(C)C)c2c(c1O)C(=O)CC(c1ccc(O)cc1)O2 (stereo unspecified) the results were Apaf1 activ -149.9*, Rh110 interf act 15.9 and Apaf-1 act conf2 22.8.
For Oc1ccc2ccccc2c1C=NC12CN3CCN(CN(C3)C1)C2 the results were Apaf1 activ 90.0.
For CCN(CC(=O)Nc1cc(S(=O)(=O)N2CCOCC2)ccc1Cl)Cc1ccccc1 the results were Apaf1 activ 42.0.
Screening COc1ccc2c(c1)Cc1sc(NC(=O)c3ccco3)nc1-2 returned Apaf1 activ 85.4.
`COc1ccc2cc(C(=O)Nc3ccc(Cl)cc3)sc(=O)c2c1OC` gave Apaf1 activ -46.3*, Rh110 interf act 8.4 and Apaf-1 act conf2 12.8.
Screening Cc1ccc(SCc2cc(-c3ccc(Cl)cc3)no2)cc1 returned Apaf1 activ 78.3.
O=C(c1ccco1)[C@@H]1[C@@H]2C(=O)N(c3ccc(F)cc3)C(=O)[C@@H]2C2c3ccccc3C=CN21 (stereo partly specified) was read as Apaf1 activ 82.5.
For Clc1cccc(Cl)c1CNC1CCCC1 the results were Apaf1 activ -48.3*, Rh110 interf act -2.2 and Apaf-1 act conf2 2.1.
Screening COc1ccc2cc1Oc1ccc(cc1)C[C@H]1c3c(cc4c(c3Oc3cc5c(cc3OC)CCN(C)[C@@H]5C2)OCO4)CCN1C returned Apaf1 activ 49.2.
For Cc1ccc(Nc2nc(N)c([N+](=O)[O-])c(NCc3ccco3)n2)cc1 the results were Apaf1 activ -443.2*, Rh110 interf act 13.4 and Apaf-1 act conf2 17.0.
COc1ccc(C[C@H]2CN3C(=NC[C@H]3Cc3ccccc3)N2CCNC(=O)c2ccc(C)c(Br)c2)cc1 was read as Apaf1 activ 42.9.
`N=c1n(CC(=O)c2ccc(Br)cc2)c2ccccc2n1Cc1ccccc1` gave Apaf1 activ 53.4.
For CCN1CCN(C2=C(NS(=O)(=O)c3ccccc3)C(=O)c3ccccc3C2=O)CC1 the results were Apaf1 activ 82.5.
For CCOc1cc2c(C#N)c(N3CCCCC3)nc(N)c2c(N)n1 the results were Apaf1 activ 96.8.
`O=C1c2ccccc2C(=O)C12OC2c1cccc2ccccc12` (stereo unspecified) gave Apaf1 activ 94.5.
O=C(Nc1ccccc1N1CCCC1)C1CCN(S(=O)(=O)c2cccc(C(F)(F)F)c2)CC1 was read as Apaf1 activ 41.8.
Screening COC(CNC(=S)Nc1ccc([N+](=O)[O-])cc1)OC returned Apaf1 activ -58.1*, Rh110 interf act 8.0 and Apaf-1 act conf2 2.7.
